Measurements from ChEMBL document CHEMBL3526035, “Role of the intestinal peptide transporter PEPT1 in oseltamivir absorption: in vitro and in vivo studies” (Drug Metab Dispos, 2012).
Where a SMILES comes first, the peptide text is derived from it. [ ]: non-standard residue; d: D form. Sar = CNCC(=O)O

Legend:
[1] = target: T1, Solute carrier family 15 member 1 (Homo sapiens, UniProt P46059); test: Drug uptake in CHOK1 cells expressing human PEPT1 at 2 uM after 10 mins measured per mg protein by HPLC coupled with radiodetection analysis; type: ADME, cell-based; conditions: cho-k1, 10 min
T1 sequence (P46059 whole entry): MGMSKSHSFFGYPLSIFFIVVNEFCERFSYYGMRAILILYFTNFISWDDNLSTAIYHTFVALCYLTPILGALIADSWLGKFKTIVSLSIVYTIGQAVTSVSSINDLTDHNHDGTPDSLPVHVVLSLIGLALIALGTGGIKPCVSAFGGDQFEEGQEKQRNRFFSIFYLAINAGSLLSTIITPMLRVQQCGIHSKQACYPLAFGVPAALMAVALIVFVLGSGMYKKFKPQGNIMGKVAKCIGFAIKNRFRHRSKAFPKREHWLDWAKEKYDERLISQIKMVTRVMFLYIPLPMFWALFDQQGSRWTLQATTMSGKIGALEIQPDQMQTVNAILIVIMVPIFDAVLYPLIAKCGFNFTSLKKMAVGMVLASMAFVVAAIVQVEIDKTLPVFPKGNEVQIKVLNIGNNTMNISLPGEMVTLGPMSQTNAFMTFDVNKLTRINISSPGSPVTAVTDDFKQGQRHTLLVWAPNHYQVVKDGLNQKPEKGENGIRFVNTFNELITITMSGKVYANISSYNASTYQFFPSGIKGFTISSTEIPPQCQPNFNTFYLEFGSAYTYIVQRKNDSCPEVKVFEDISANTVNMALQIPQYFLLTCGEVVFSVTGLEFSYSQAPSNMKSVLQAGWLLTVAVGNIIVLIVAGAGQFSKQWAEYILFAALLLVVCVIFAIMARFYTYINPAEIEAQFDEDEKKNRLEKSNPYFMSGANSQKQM
Outline: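 Transporter functionality check: 2 µM [3H]Gly-Sar was incubated for 10 min at 37°C, pH 6, in KH/MES buffer with CHO-PEPT1 versus CHO-K1 cells. Intracellular radioactivity in Triton X-100 lysates was expressed as pmol/mg protein (BCA). Six independent experiments, triplicate wells.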

[2] = target: T1, Solute carrier family 15 member 1; test: Drug uptake in CHOK1 cells expressing human PEPT1 by HPLC coupled with radiodetection analysis; type: ADME, cell-based; conditions: cho-k1, TDE = time-dependent effect
Outline: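 Accumulation of [14C]oseltamivir or its carboxylate in CHO-PEPT1 versus CHO-K1 cells. Conditions varied: KH buffer (with MES) or Hanks' balanced salt solution, pH 5 or 6 readjusted after substrate addition, 30 s to 15 min at 37°C. Uptake was quenched with ice-cold PBS-BSA, followed by Triton X-100 lysis, scintillation counting, and BCA protein normalization. HPLC-radiodetection checked ester stability.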

[3] = Drug uptake in CHOK1 cells at 2 uM after 10 mins measured per mg protein by HPLC coupled with radiodetection analysis; type: ADME, cell-based, Cricetulus griseus; conditions: chinese hamster, cho-k1, 10 min
Outline: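 CHO-K1 cells given 2 μM [3H]Gly-Sar in KH buffer at pH 6 for 10 min at 37°C. Ice-cold PBS-BSA quench, then washes and Triton lysis. Scintillation counts expressed as pmol/mg protein (BCA). n=6 experiments.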

[4] = Drug uptake in CHOK1 cells at 2 uM at pH 4 to 8 after 10 mins by HPLC coupled with radiodetection analysis; type: ADME, cell-based, Cricetulus griseus; conditions: chinese hamster, cho-k1, pH 4, 10 min
Outline: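 [3H]Gly-Sar at 2 μM in KH buffer over pH 4-8, incubated with CHO-K1 cells for 10 min at 37°C. Accumulated radioactivity in cell lysates counted and normalised to protein. Three independent experiments.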

CN(CC(=O)O)C(=O)CN [GLYCYLSARCOSINE] (H-Gly-[Sar]-OH)
Drug uptake [1]: 182 pmol | Drug uptake [2]: tde | Drug uptake [3]: 1.1 pmol | Drug uptake [4]: Active
